Measured values from ChEMBL document CHEMBL1124455, “Benzodiazepine receptor binding activity of 6,9-disubstituted purines” (J Med Chem, 1989).
pIC50: −log10 of the molar value.

Experiments:
[1] = target: T1, GABA-A receptor; anion channel (Rattus norvegicus) (UniProt O09028+P15431+P18506+P18508+P19969+P20236+P23574+P23576+P28471+P28473+P30191+P62813+P63079+P63138+Q91ZM7+Q9ES14); assay: The percent inhibition of [3H]diazepam binding to the benzodiazepine receptor of rat brain elicited by 100 uM of compound
[2] = target: GABA-A receptor; anion channel; assay: Concentration that inhibits binding of 1.5 nM [3H]diazepam to rat brain benzodiazepine receptor
How it was run: (§1)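 Membranes from male Sprague-Dawley rat brain (110–220 g; cerebellum and pons medulla removed), homogenized in 0.32 M sucrose. The 30000g pellet was stored frozen and resuspended in Tris-HCl pH 7.5. Filtered on GF/C and washed with ice-cold buffer, then scintillation counted.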

[3] = system: Rattus norvegicus; assay: Effect on conflict responding in Long-Evans rats when 25 mg/kg was administered by oral gavage in a modified Geller-Seifter conflict schedule.; assay type: functional
How it was run: (§2)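 Rats run on a modified Geller-Seifter conflict schedule. Shock was 0.00 mA for the first response of each conflict period, rising by 0.05 mA per successive response. 25 mg/kg given by oral gavage as a 0.5% methylcellulose suspension, 60 min before the operant session. Result is percent change in conflict responses versus the preceding day, mean and SEM, at least four rats.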

[4] = target: T1, GABA-A receptor; anion channel (Rattus norvegicus); assay: Percent inhibition of [3H]diazepam binding to rat brain GABA-A benzodiazepine receptor at 100 uM
How it was run: as §1, with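 “7.5. […]” for “7.5.”, “counted. Percent inhibition of specific binding at 100 μM; IC50 usually determined when >75%.” for “counted.”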

[5] = system: Rattus norvegicus; assay: Effect on conflict responding in Long-Evans rats when 25 mg/kg was administered by oral gavage in a modified Geller-Seifter conflict schedule and the value ranges from -10 to + 13; assay type: functional; how it was run: as §2
[6] = system: Rattus norvegicus; assay: Effect on conflict responding in Long-Evans rats when 5 mg/kg was administered by oral gavage in a modified Geller-Seifter conflict schedule.; assay type: functional
How it was run: (§3)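 Rats on a modified Geller-Seifter operant conflict schedule were dosed by oral gavage as a 0.5% methylcellulose suspension 60 min before the session. Shock was 0.00 mA for the first response in each conflict period, rising 0.05 mA with each further response. The value is the percent change in conflict responses from the preceding day, as mean and SEM of at least four rats.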

[7] = system: Rattus norvegicus; assay: Effect on conflict responding in Long-Evans rats when 10 mg/kg was administered by oral gavage in a modified Geller-Seifter conflict schedule.; assay type: functional; how it was run: as §3
[8] = in the assay text read “10 uM” for “100 uM”

Row | SMILES | inhibition [1] | pIC50 [2] | other results
1 | Cc1ccc(Cn2cnc3c(N(C)C)ncnc32)cc1 | 22% | – | –
2 | COc1ncnc2c1ncn2Cc1ccccc1 [9-BENZYL-6-METHOXY-9H-PURINE] | – | 4.85 | Change in conflict [3]: 26%
3 | CN(C)c1ncnc2c1ncn2Cc1cccc(I)c1 | 64% | – | –
4 | c1ccc(Cn2cnc3cncnc32)cc1 | – | – | inhibition [4]: 34%
5 | CN(C)c1ncnc2c1ncn2-c1ccccc1 | – | – | inhibition [4]: 0%
6 | CNc1ncnc2c1ncn2Cc1ccccc1 | – | 4.62 | Change in conflict [3]: -3%
7 | CN(C)c1ncnc2c1ncn2C1Cc2ccccc2C1 | – | – | inhibition [4]: 48%
8 | CN(C)c1ncnc2c1ncn2Cc1cccc(F)c1 | – | 5.14 | –
9 | CN(C)c1ncnc2c1ncn2Cc1ccc(F)cc1 | 23% | – | –
10 | CN(C)c1ncnc2c1ncn2C | 0% | – | –
11 | CN(C)c1ncnc2c1ncn2Cc1cccc(C#N)c1 | 70% | – | –
12 | CN(C)c1ncnc2c1ncn2Cc1ccccc1Cl | – | 4.89 | –
13 | CN(C)c1ncnc2c1ncn2Cc1cccc(OC(=O)C(C)(C)C)c1 | – | 5.80 | Change in conflict [3]: 6%
14 | Cc1ccccc1Cn1cnc2c(N(C)C)ncnc21 | 70% | – | –
15 | Nc1ncnc2c1ncn2Cc1ccccc1 [9-BENZYL-9H-ADENINE] | – | 4.43 | –
16 | CN(C)c1ncnc2c1ncn2Cc1cccc(Br)c1 | 63% | – | –
17 | COc1cccc(Cn2cnc3c(N(C)C)ncnc32)c1 | 70% | – | –
18 | c1ccc(Cn2cnc3c(N4CCCC4)ncnc32)cc1 | – | 4.80 | Change in conflict [3]: 10%
19 | CSc1ncnc2c1ncn2Cc1ccccc1 | – | 5.48 | Change in conflict [3]: 13%
20 | CN(C)c1ncnc2c1ncn2Cc1cccc([N+](=O)[O-])c1 | 48% | – | –

Row | SMILES | inhibition [1] | pIC50 [2] | other results
21 | Oc1ncnc2c1ncn2Cc1ccccc1 | – | 4.72 | –
22 | CN(C)c1ncnc2c1ncn2Cc1ccccc1N | – | – | inhibition [1, 8]: 19%
23 | CN(C)c1ncnc2c1ncn2Cc1ccc(Cl)cc1 | 24% | – | –
24 | CN(C)c1ncnc2c1ncn2Cc1ccc([N+](=O)[O-])cc1 | 23% | – | –
25 | CN(C)c1ncnc2c1ncn2Cc1ccc(O)cc1 | – | – | inhibition [1, 8]: 15%
26 | CN(C)c1ncnc2c1ncn2Cc1ccc(N)cc1 | 67% | – | –
27 | CN(C)c1ncnc2c1ncn2Cc1ccccc1 | – | 4.89 | Change in conflict [3]: -17%
28 | c1ccc(Cn2cnc3c(N4CCC4)ncnc32)cc1 | – | 4.82 | Change in conflict [3]: -7%
29 | CN(C)c1ncnc2c1ncn2Cc1cccc(Cl)c1 | 59% | – | –
30 | CN(C)c1ncnc2c1ncn2Cc1ccccc1F | – | 5.27 | Change in conflict [3]: 17%
31 | COc1ccccc1Cn1cnc2c(N(C)C)ncnc21 | – | 4.70 | –
32 | CN(C)c1ncnc2c1ncn2C(c1ccccc1)c1ccccc1 | – | 4.77 | –
33 | CCN(CC)c1ncnc2c1ncn2Cc1ccccc1 | 83% | – | –
34 | CN(C)c1ncnc2c1ncn2Cc1cccc(CO)c1 | – | 5.30 | Change in conflict [3]: 4%
35 | C[C@@H](c1ccccc1)n1cnc2c(N(C)C)ncnc21 | – | 5.68 | Change in conflict [3]: 5%
36 | CN(C)c1ncnc2c1ncn2Cc1ccc(C#N)cc1 | 26% | – | –
37 | Clc1ncnc2c1ncn2Cc1ccccc1 | 40% | – | –
38 | c1ccc(Cn2cnc3c(NC4CC4)ncnc32)cc1 | – | – | inhibition [4]: 68%
39 | CN(C)c1ncnc2c1ncn2Cc1cccc(C(F)(F)F)c1 | 49% | – | –
40 | CN(c1ncnc2c1ncn2Cc1ccccc1)C1CCCC1 | – | 4.85 | Change in conflict [5]: -10%

Row | SMILES | inhibition [1] | pIC50 [2] | other results
41 | CC(=O)Oc1cccc(Cn2cnc3c(N(C)C)ncnc32)c1 | – | 6.36 | Change in conflict [3]: 2%
42 | CN(C)c1ncnc2c1ncn2Cc1ccccc1[N+](=O)[O-] | – | – | inhibition [1, 8]: 48%
43 | CN(C)c1ncnc2c1ncn2C1CCCc2ccccc21 (stereo unspecified) | – | 4.66 | –
44 | Cn1cnc2c(ncn2Cc2ccccc2)c1=O | – | 4.81 | Change in conflict [3]: -16%
45 | CNC1=Nc2ccc(Cl)cc2C(c2ccccc2)=[N+]([O-])C1 [CHLORDIAZEPOXIDE] | – | 6.70 | Change in conflict [6]: 24%; Change in conflict [7]: 46%; Change in conflict [3]: 67%
46 | CC(=O)Nc1ccc(Cn2cnc3c(N(C)C)ncnc32)cc1 | 22% | – | –
47 | CN(C)c1ncnc2c1ncn2Cc1ccc(OCc2ccccc2)cc1 | 11% | – | –
48 | CCN(C)c1ncnc2c1ncn2Cc1ccccc1 | – | 4.72 | –
49 | COc1ccc(Cn2cnc3c(N(C)C)ncnc32)cc1 | 0% | – | –
50 | Cc1cccc(Cn2cnc3c(N(C)C)ncnc32)c1 | 62% | – | –
51 | CN(C)c1ncnc2c1ncn2Cc1cccc(N)c1 | – | 6.05 | Change in conflict [3]: 4%
52 | OCCNc1ncnc2c1ncn2Cc1ccccc1 | – | – | inhibition [4]: 73%
53 | CN(C)c1ncnc2c1ncn2CCc1ccccc1 | 0% | – | –
54 | CN(C)c1ncnc2c1ncn2Cc1cccc(O)c1 | – | 5.92 | Change in conflict [3]: 2%
55 | CN(C)c1ncnc2nc[nH]c12 | 57% | – | –
56 | CN(C)c1ncnc2c1ncn2CCCc1ccccc1 | 0% | – | –
57 | CCNc1ncnc2c1ncn2Cc1ccccc1 | – | 4.72 | –
58 | C[C@H](c1ccccc1)n1cnc2c(N(C)C)ncnc21 | 56% | – | –
